# Experimental data: the array DNA melting data of Ke et al. (doi:10.1101/2024.01.08.574731)
# Key:
# [1] = folding enthalpy; higher = less favourable; fluorescence melt of hairpins on a sequencing array, two-state fit; settings: sodium 0.088 M
# Procedure, shortened: (§1)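 Cy3 signals were normalised both to pre-quench Cy3 and to control constructs. They came from library hairpins carrying annealed Cy3 and quencher oligos on a sequenced MiSeq flow cell, imaged in 50 mM Na-HEPES pH 8.0, 25 mM NaCl, in 2.5 °C steps up to 60 °C. Bootstrapped two-state fits gave melting temperature and folding enthalpy, and four replicates were combined by inverse variance. Fitted temperatures were then raised by 9.35 °C to match UV melts.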
# [2] = melting temperature; fluorescence melt of hairpins on a sequencing array, two-state fit, raised by 9.35 °C to match UV melts; settings: sodium 0.088 M
# Procedure, shortened: as §1
Sequence,folding enthalpy [1],Tm [2]
GAGTGCGAAAGCATACTC ((((((....)))..))),-17.5 kcal/mol,43.1 °C
GTACGTGGAAACACACAC ((..(((....)))..)),-10.8 kcal/mol,27.4 °C
GGAGACGGAAACGTCCCC ((.((((....)))).)),-20.1 kcal/mol,49.2 °C
GCGGCTGCCCGC ((((....)))),-19.4 kcal/mol,55 °C
GTGGGATCGAAAGATCAC (((..(((....)))))),-44.4 kcal/mol,54.4 °C
GGGCAAGGAAACTTGTCC ((.((((....)))).)),-40.7 kcal/mol,52.3 °C
GTAGCCGAAAGGCTTAC ((((((....))).))),-10.3 kcal/mol,43.1 °C
GACCCCGAAAGGGGGGTC ((((((....)))..))),-13.3 kcal/mol,67.4 °C
GCGAAGCGAAAGCTTGGC ((.((((....)))).)),-18.1 kcal/mol,52 °C
GTGTAGGCGAAAGCCCAC (((..(((....)))))),-17.4 kcal/mol,44.5 °C
GGTCGGAAACGACC (((((....))))),-32.3 kcal/mol,68 °C
GTACCCGAAAGGGGGTAC ((((((....)))..))),-18.1 kcal/mol,49.6 °C
GATCTCGGAAACGGGATC ((((.((....)).)))),-35 kcal/mol,51.3 °C
ACCGTGAAAACGGT (((((....))))),-17 kcal/mol,55.4 °C
GAGGCAGAAATGCCTC ((((((....)))))),-37.8 kcal/mol,60.7 °C
CGTGGCGGAAACGCAACG (((.(((....))).))),-38.7 kcal/mol,56.8 °C
GATCCCAATTGGGATC ((((((....)))))),-38.2 kcal/mol,61.5 °C
GGCCTTGGAAACGAGGCC (((((.(....).))))),-50.7 kcal/mol,59.4 °C
GACTCCGAAAGGACGTC ((((((....))).))),-30.8 kcal/mol,49.9 °C
GCCTGACGAAAGTCTGGC (((.(((....))).))),-37.2 kcal/mol,67.5 °C
GATCACTGAGGTGATC ((((((....)))))),-40.5 kcal/mol,59.4 °C
GCCATGCGAAAGCAGTGC ((..(((....)))..)),-15.2 kcal/mol,39.7 °C
GACGGGGGAAACCCTGTC (((.(((....))).))),-37.1 kcal/mol,54.4 °C

Sequence,folding enthalpy [1],Tm [2]
GAAGTAGAAATACTTC ((((((....)))))),-26.5 kcal/mol,42.5 °C
GATCTGATCCAGATC ((((((...)))))),-35.2 kcal/mol,47.6 °C
GCTTGCGAAAGCACGAGC ((((((....)))..))),-15.9 kcal/mol,46.9 °C
GAACCTGGAAACGGGTTC (((((.(....).))))),-39.3 kcal/mol,50.7 °C
GTACGAGAAATCGTAC ((((((....)))))),-38.2 kcal/mol,54.3 °C
GGTGTAGGAAACTACACC (((((((....))))))),-44.8 kcal/mol,60.4 °C
GGAATCGAAAGATGCTCC ((((((....)))..))),-10.7 kcal/mol,28.9 °C
GTAGAAGGAAACTTCTGC (.(((((....))))).),-23.1 kcal/mol,39 °C
GCTAACGAAAGTTGAAGC ((((((....)))..))),-15.2 kcal/mol,34.6 °C
GGCTACGCGAAAGCGGCC (((..(((....)))))),-17.2 kcal/mol,56.9 °C
GGTGTGCCGAAAGGCACC (((..(((....)))))),-7.6 kcal/mol,49.7 °C
GATCTACCTTAGATC ((((((...)))))),-32 kcal/mol,39.1 °C
GATCAGTGTTCTGATC ((((((....)))))),-37.3 kcal/mol,50.2 °C
GGGAGAGCGAAAGCTCCC (((..(((....)))))),-15.8 kcal/mol,53.7 °C
GTGACTACGAAAGTACAC (((..(((....)))))),-6.75 kcal/mol,29.3 °C
GTTGGCCGAAAGGCAAAC (((.(((....))).))),-21.8 kcal/mol,56.8 °C
GATCGATGCATCGATC ((((((....)))))),-46.9 kcal/mol,59.7 °C
CGTATCGGAAACGAGACG (((.(((....))).))),-35.2 kcal/mol,53.3 °C
GCTTAGGCGAAAGCCAGC (((..(((....)))))),-15.1 kcal/mol,44.4 °C
GCCGAGCGAAAGCCGGGC (((..((....))..))),-13.3 kcal/mol,67.2 °C
GCTAGGGGAAACTCTGGC ((.((.(....).)).)),-23.9 kcal/mol,32.9 °C
GCCAGTCGAAAGACCGGC (((.(((....))).))),-36.4 kcal/mol,55.3 °C
GAACCCCGAAAGGGTTTC (((.(((....))).))),-16.2 kcal/mol,47.8 °C

Sequence,folding enthalpy [1],Tm [2]
GCTGTAGGAAACTATGGC ((..(((....)))..)),-26.3 kcal/mol,34.7 °C
GGACAGAAATGTCC (((((....))))),-25.9 kcal/mol,53.2 °C
GTAATGCGAAAGCACTAC (((.(((....))).))),-19.9 kcal/mol,39.4 °C
GCGGTGCGAAAGCATAGC ((..(((....)))..)),-25.4 kcal/mol,63.4 °C
GCACGCCGAAAGGCTGC (((.(((....)))))),-21.8 kcal/mol,64.6 °C
GATCGTGCCGACGATC ((((((....)))))),-49.2 kcal/mol,56.4 °C
GATCAGACACTGATC ((((((...)))))),-47.1 kcal/mol,48.6 °C
GGTCCCGAAAGGGATACC ((((((....)))..))),-12.9 kcal/mol,41.4 °C
GGTGGTGAAAACCACC ((((((....)))))),-32.5 kcal/mol,68.2 °C
GCTATCGAAAGATCAAGC ((((((....)))..))),-18.3 kcal/mol,30.8 °C
GGCGTACGAAAGTAAGCC (((.(((....))).))),-35.1 kcal/mol,59.3 °C
GTGAAAGGAAACTCTCAC ((((.((....)).)))),-12.6 kcal/mol,26.5 °C
GTCCCCACGAAAGTGGAC (((..(((....)))))),-6.73 kcal/mol,29.3 °C
GATCACGGGTGTGATC ((((((....)))))),-36.9 kcal/mol,58.8 °C
GGCTATACGAAAGTAGCC (((..(((....)))))),-32.6 kcal/mol,48.7 °C
CGACCGGAAACGGGTCG ((((((....))).))),-32.4 kcal/mol,56.9 °C
GGCATCGAAAGATGCGCC ((((((....)))..))),-8.72 kcal/mol,57.3 °C
GATCGCAAGGGCGATC ((((((....)))))),-29.3 kcal/mol,68 °C
GAGAGCCGAAAGGCCCTC (((.(((....))).))),-18.3 kcal/mol,51.3 °C
GAATCTCCGAAAGGATTC (((..(((....)))))),-13.5 kcal/mol,28.7 °C
GCTGTGCGAAAGCAAGGC ((..(((....)))..)),-20 kcal/mol,50.6 °C
GATCCACCTGTGGATC ((((((....)))))),-42.1 kcal/mol,63.8 °C
GTGTCCGAAAGGAGTCAC ((((((....)))..))),-19.1 kcal/mol,35 °C

Sequence,folding enthalpy [1],Tm [2]
GAGATGGGAAACCACCTC (((.(((....))).))),-31.1 kcal/mol,36.1 °C
GCGACCGGAAACGGTCAC (.(((((....))))).),-12.3 kcal/mol,51.4 °C
CGCGGAAGACTCCGCG ((((((....)))))),-41.6 kcal/mol,62.8 °C
GTTGAAGGAAACTTCAAC (((((((....))))))),-51.5 kcal/mol,54.2 °C
GGGTAATCGAAAGATCCC (((..(((....)))))),-25 kcal/mol,35.9 °C
GATCACGGAAACGTGACC (.(((((....))))).),-14.7 kcal/mol,45.1 °C
GCTGGAGGAAACCCCAGC (((((.(....).))))),-38.7 kcal/mol,52.8 °C
GATCTGGCTTCAGATC ((((((....)))))),-37.8 kcal/mol,50.6 °C
GCATCGCGAAAGCGGGGC ((..(((....)))..)),-22.2 kcal/mol,63.1 °C
CGCGCTCGGAAACGAGCG (((..(((....)))))),-7.49 kcal/mol,67.6 °C
GCATCCGAAAGGAAGTGC ((((((....)))..))),-24.3 kcal/mol,41.3 °C
GCGGAGAAATCCGC (((((....))))),-29.1 kcal/mol,61.8 °C
GCCCTTGGAAACAAGAGC ((.((((....)))).)),-21.4 kcal/mol,37.6 °C
TCGTGGAAACACGA (((((....))))),-18.3 kcal/mol,53.7 °C
GAGCTCACGAAAGTGCTC (((..(((....)))))),-20.8 kcal/mol,44.4 °C
GTCAGCGAAAGCTGCGAC ((((((....)))..))),-11.8 kcal/mol,55.2 °C
GCATGGGAAACCATGC ((((((....)))))),-34.4 kcal/mol,65.6 °C
GATCCTGAGAAGGATC ((((((....)))))),-40.2 kcal/mol,57.6 °C
GATCATAAAATGATC ((((((...)))))),-30.7 kcal/mol,48 °C
GCTCTGCGAAAGCAGTGC ((.((((....)))).)),-16.7 kcal/mol,62 °C
GAAACCGAAAGGTATTC ((((((....))).))),-14.1 kcal/mol,31.6 °C
GATCATGACCATGATC ((((((....)))))),-41.5 kcal/mol,55.2 °C
GACGCCGGAAACGGCGCC (.(((((....))))).),-10.5 kcal/mol,56.9 °C
